Assay [1] deals with T1, recombinant GAC (residues 128-603) (Mus musculus, UniProt D3Z7P3).
T1 sequence (D3Z7P3 128-603 isoform D3Z7P3-2): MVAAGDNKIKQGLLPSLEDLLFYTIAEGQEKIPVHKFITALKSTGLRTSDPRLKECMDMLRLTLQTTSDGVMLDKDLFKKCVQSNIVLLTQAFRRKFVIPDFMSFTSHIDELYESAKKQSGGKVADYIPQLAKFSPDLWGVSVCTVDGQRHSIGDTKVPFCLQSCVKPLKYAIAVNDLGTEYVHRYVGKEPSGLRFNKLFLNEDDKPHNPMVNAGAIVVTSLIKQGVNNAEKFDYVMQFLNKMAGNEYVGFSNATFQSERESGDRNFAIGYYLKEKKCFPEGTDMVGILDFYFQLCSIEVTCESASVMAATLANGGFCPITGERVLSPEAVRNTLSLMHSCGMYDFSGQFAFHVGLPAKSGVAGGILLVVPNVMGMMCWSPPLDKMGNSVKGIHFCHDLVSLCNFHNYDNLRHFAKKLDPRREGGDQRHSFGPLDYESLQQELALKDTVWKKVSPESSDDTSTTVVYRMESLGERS
Nature of the assay: Recombinant GAC two-step glutaminase assay. It is filed as biochemical. To be noted: for inhibition of phosphate-activated enzyme: GAC activated by inorganic phosphate before inhibitor.

For another assay, the system named is MDA-MB-231 cells. The experiment in a line: MDA-MB-231 cell proliferation assay. It is filed as cell-based, human.
Assay [2] addresses T2, full-length wild-type GAC (Δ72 GAC) (Mus musculus, UniProt D3Z7P3).
T2 sequence (D3Z7P3 72-603 isoform D3Z7P3-2): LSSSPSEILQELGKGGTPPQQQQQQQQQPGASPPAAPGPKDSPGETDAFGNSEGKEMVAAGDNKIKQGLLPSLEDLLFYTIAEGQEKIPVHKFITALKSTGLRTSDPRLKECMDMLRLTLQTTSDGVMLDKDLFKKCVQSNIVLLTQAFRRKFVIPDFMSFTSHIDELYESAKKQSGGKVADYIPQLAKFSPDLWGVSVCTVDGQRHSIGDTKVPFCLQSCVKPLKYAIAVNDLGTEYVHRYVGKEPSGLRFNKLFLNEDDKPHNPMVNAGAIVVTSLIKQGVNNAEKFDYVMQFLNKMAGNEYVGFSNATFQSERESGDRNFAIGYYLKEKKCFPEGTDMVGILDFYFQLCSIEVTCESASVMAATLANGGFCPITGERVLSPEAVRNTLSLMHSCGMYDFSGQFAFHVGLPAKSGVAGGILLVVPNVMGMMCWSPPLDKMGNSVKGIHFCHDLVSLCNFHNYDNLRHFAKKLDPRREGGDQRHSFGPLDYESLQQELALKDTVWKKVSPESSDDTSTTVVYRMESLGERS
Nature of the assay: Recombinant protein assay with full-length wild-type GAC. The assay is classed as biochemical. Summed up: (§1)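 Mouse GAC residues 72-603 in pET28a, wild type or site-directed mutant. Inhibitor in DMSO mixed with 50 nM enzyme and 21 mM glutamine in pH 8.6 Tris-acetate, then inorganic phosphate (136 mM) added; 10 min at 37°C; acid quench. Glutamate read by glutamate dehydrogenase/NAD coupling, A340 after 45 min room temperature against NAD-free blank; duplicates. IC50 from fixed-slope inhibitor curve fit.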

Another assay deals with T3, R539L GAC mutant (Mus musculus, UniProt D3Z7P3, R539L).
T3 sequence (D3Z7P3 72-603 isoform D3Z7P3-2 R539L): T2 sequence (D3Z7P3 72-603 isoform D3Z7P3-2) with R468L
The experiment in a line: Recombinant protein assay with R539L GAC mutant. It is filed as biochemical. The following applies: concentrations up to 50 μM. Summed up:
as §1

The next assay addresses T4, F532L GAC mutant (Mus musculus, UniProt D3Z7P3, F532L).
T4 sequence (D3Z7P3 72-603 isoform D3Z7P3-2 F532L): T2 sequence (D3Z7P3 72-603 isoform D3Z7P3-2) with F461L
The experiment in a line: Recombinant protein assay with F532L GAC mutant. It is filed as biochemical. To be noted: concentrations up to 50 μM. Summed up:
as §1

Numbering of substitutions follows the chain as printed. Where “and” joins values, the source holds several entries; their conditions need not be identical. Identical values can stand only once.

As a reminder, the IC50 is the point on the concentration scale where inhibition reaches its midpoint. What is called inhibition is how much of the control response was suppressed.

Regarding `O=C(Cc1ccccc1)Nc1nnc(CCSCCc2nnc(NC(=O)Cc3ccccc3)s2)s1` [BPTES, reference compound], the “inhibition of phosphate-activated enzyme” value in assay [1] is listed as “able to do so”. Besides, the IC50 in the assay on MDA-MB-231 cells (MDA-MB-231 cell proliferation) stood at 3 µM.

In the case of `CN(C)c1ccc(C2Nc3ccc4ccccc4c3C3=C2C(=O)CC(C)(C)C3)cc1Br` (centres unmarked) [compound 968, 5-(3-bromo-4-(dimethylamino)phenyl)-2,2-dimethyl-2,3,5,6-tetrahydrobenzo[a]phenanthridin-4(1H)-one], the IC50 in assay [2] is 19 µM. In assay [1], the inhibition at 10 µM was 21 ± 5%, the inhibition at 25 µM was 94 ± 1%, the inhibition at 50 µM is 95 ± 1% and the “inhibition of phosphate-activated enzyme” value is recorded as “unable to inhibit the phosphate-activated enzyme”. Moreover, the IC50 in assay [1] (IC50, GAC 50 nM, glutamine 21 mM, phosphate 136 mM, 10 min, fixed slope inhibitor model, shorter GAC construct) is 9.3 µM and ~10 µM. In addition, in the assay with MDA-MB-231 cells (Homo sapiens, MDA-MB-231), the IC50 came out at 4.2 µM. In addition, the inhibition of mutant entry at R539L GAC mutant is recorded as “detectable inhibition was not observed”. For the same molecule, the inhibition of mutant result at F532L GAC mutant is “detectable inhibition was not observed”.

Values taken from publication PMC3620022 (Molecular cancer therapeutics, 2012).
